The results in this text go back to ChEMBL document CHEMBL2331370, “Structure and absolute configuration of fumiquinazoline L, an alkaloid from a gorgonian-derived Scopulariopsis sp. fungus” (J Nat Prod, 2013).

In experiment [1] the test system is K562. The experiment can be described thus: Cytotoxicity against human K562 cells at 100 uM after 6 days by MTT assay. Format: functional, cell-based. On the technique in general: Tetrazolium assays rely on reduction of a dye to a coloured formazan, in cell work by metabolically active cells.
Experiment [2] concerns Staphylococcus aureus. The experiment in a line: Antibacterial activity against Staphylococcus aureus ATCC 27154 at 50 uM after 24 hrs by serial dilution technique. The format is functional, organism-based. The method in brief:
(§1)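 Broth serial dilution MIC in 96-well plates. Compound given as DMSO stock. Strains grown overnight at 37 °C in LB broth, then diluted to 106 cfu/mL. Positive control ciprofloxacin; DMSO as negative control; LB broth as blank. Incubation 37 °C, 24 h, then plates read at 630 nm.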

The test system of experiment [3] is Vibrio anguillarum. The experiment can be described thus: Antibacterial activity against Vibrio anguillarum ATCC 19019 at 50 uM after 24 hrs by serial dilution technique. Format: functional, organism-based. The method in brief: as §1
Experiment [4] has as its system Micrococcus luteus. The experiment can be described thus: Antibacterial activity against Micrococcus luteus ATCC 49732 at 50 uM after 24 hrs by serial dilution technique. The format is functional, organism-based. The method in brief:
as §1

The test system of experiment [5] is Bacillus subtilis. The experiment can be described thus: Antibacterial activity against Bacillus subtilis ATCC 6633 after 24 hrs by serial dilution technique. Format: functional. To be noted: ATCC 6633, 24 h. The method in brief: as §1
Experiment [6] deals with Staphylococcus. The experiment in a line: Antibacterial activity against Staphylococcus albus ATCC 8799 after 24 hrs by serial dilution technique. Format: functional. Particulars: ATCC 8799, 24 h. The method in brief: as §1
The subject of experiment [7] is SPC-A1. The experiment can be described thus: Cytotoxicity against human SPC-A1 cells at 100 uM after 6 days by MTT assay. The format is functional, cell-based.
Experiment [8] relates to Bacillus cereus. The experiment can be described thus: Antibacterial activity against Bacillus cereus ACCC 11077 at 50 uM after 24 hrs by serial dilution technique. Format: functional, organism-based. The method in brief: as §1
Experiment [9] has as its system Bel-7402. The experiment in a line: Cytotoxicity against human Bel7402 cells at 100 uM after 6 days by MTT assay. The format is functional, cell-based.
In experiment [10] the test system is SGC-7901. The experiment in a line: Cytotoxicity against human SGC7901 cells at 100 uM after 6 days by MTT assay. Format: functional, cell-based.
Experiment [11] has as its system Escherichia coli. The experiment in a line: Antibacterial activity against Escherichia coli ATCC 25922 at 50 uM after 24 hrs by serial dilution technique. Format: functional, organism-based. The method in brief: as §1
Experiment [12] relates to Micrococcus. The experiment in a line: Antibacterial activity against Micrococcus tetragenus ATCC 13623 at 50 uM after 24 hrs by serial dilution technique. Format: functional, organism-based. The method in brief: as §1
The test system of experiment [13] is Vibrio parahaemolyticus. The experiment can be described thus: Antibacterial activity against Vibrio parahaemolyticus ATCC 17802 after 24 hrs by serial dilution technique. Particulars: ATCC 17802, 24 h. The format is functional. The method in brief:
as §1

The test system of experiment [14] is A549. The experiment can be described thus: Cytotoxicity against human A549 cells after 6 days by MTT assay. Format: functional, cell-based. To be noted: A549, 144 h.

By MIC is commonly meant the smallest concentration in the dilution series that meets the test's criterion for growth inhibition. What is called IC50 is the concentration at which inhibition is half-maximal. A low value points to greater potency in that assay.

Activity calls are given as the source filed them.

With `CC(C)[C@@H]1N[C@@H]2N(C1=O)c1ccccc1[C@]21C[C@@H]2C(=O)N[C@](C)(O1)c1nc3ccccc3c(=O)n12` [FUMIQUINAZOLINE L], the result in experiment [1], in [2], in experiment [3], in [4], in experiment [7] and in experiment [8] was inactive. Moreover, the result in experiment [9], in [10], in [11] and in [12] was inactive. Also, the MIC in [5], in experiment [6] and in experiment [13] was more than 50 µM each time. The same compound displayed an IC50 in experiment [14] of more than 10 µM.
